Source: PubChem BioAssay (several laboratories)
MEKK3 PB1 HTS – modulators (inhibitors or enhancers) of MEK5 binding to human MEKK3 PB1 domain. Q99759. bead-based flow cytometry, Alexa488-MEK5 binding to MEKK3; actives lie on both sides; 0 = blocked by unlabeled MEK5, 100 = vehicle. binding response (% of control), % at 10 µM. 290,000 compounds, 1.4% hits;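 active means binding response more than 3 SD above or below the average of its plate-row segment, actives on both sides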;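 further: Alexa488 bead fluorescence after subtracting the streptavidin-only scavenger bead signal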
PREPL inh – inhibits the human prolyl oligopeptidase-like enzyme | inhibition, % at 5.96 µM | 320,000 compounds, 0.68% hits | Q4J6C6 | recombinant PREPL, fluorescence polarization activity-based probe;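 further: 0% = enzyme with DMSO and 100% = wells lacking enzyme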
Target sequence (Q4J6C6 whole entry, looked up): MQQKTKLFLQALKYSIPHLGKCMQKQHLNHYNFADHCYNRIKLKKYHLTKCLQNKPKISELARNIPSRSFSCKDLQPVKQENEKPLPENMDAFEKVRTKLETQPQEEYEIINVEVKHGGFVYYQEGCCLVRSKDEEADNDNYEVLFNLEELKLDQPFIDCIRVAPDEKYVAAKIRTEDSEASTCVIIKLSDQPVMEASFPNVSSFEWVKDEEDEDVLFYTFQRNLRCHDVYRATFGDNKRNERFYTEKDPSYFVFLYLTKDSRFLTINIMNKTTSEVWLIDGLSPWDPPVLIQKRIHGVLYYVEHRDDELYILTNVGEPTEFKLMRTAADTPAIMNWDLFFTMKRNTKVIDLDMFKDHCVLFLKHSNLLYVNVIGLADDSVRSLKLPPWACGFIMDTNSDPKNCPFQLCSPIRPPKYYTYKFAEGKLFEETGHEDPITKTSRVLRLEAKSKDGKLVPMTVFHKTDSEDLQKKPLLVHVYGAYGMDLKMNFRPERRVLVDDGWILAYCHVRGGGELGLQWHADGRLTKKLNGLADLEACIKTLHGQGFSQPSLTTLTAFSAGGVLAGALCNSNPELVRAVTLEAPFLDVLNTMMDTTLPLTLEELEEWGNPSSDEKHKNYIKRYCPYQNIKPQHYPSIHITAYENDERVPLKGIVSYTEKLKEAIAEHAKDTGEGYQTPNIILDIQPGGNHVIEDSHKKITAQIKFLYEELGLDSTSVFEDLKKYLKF
MEKK2 WT-MEK5 – raises or lowers MEK5 binding to wildtype human MEKK2 PB1 domain; Q9Y2U5; bead flow cytometry, Alexa488-MEK5 binding to MEKK2 WT; actives lie on both sides; binding response (% of control), % at 10 µM; 290,000 compounds, 1.1% hits; AID 1531; in the data active means binding response below about 67% or above about 130%
Apaf1 inhib – blocks human Apaf-1 apoptosome activity | reconstituted apoptosome caspase-3 activity, DEVD-Rh110 fluorescence | inhibition, % at 20 µM | O14727 | 330,000 compounds, 0.71% hits; active means inhibition of at least 40% at 20 µM;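 further: plate controls were DMSO wells for no effect and DEVD-CHO caspase inhibitor wells for full effect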
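Material: cell-free apoptosome with Apaf-1, procaspase-3 and caspase-9; Buffer or medium: Hepes pH 7.5 with detergent and BSA; Reagent: cytochrome c trigger plus (Z-DEVD)2-Rh110 caspase-3 substrate; Times: compound with Apaf-1, dATP, procaspase-3 30 min, then 50 min reaction, room temperature; Technique: Rh110 fluorescence intensity.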
UBC13 inh – blocks human UBC13 polyubiquitin chain formation. P61088. TR-FRET. inhibition, % at 20 µM. 330,000 compounds, 0.47% hits. AID 485273; in the data active means inhibition above about 45%, passing the limit was not always enough
MEKK2 mut-MEK5 – signal of MEK5 binding to mutant human MEKK2 PB1 domain; AID 1530; percent response, % at 10 µM; bead flow cytometry, Alexa488-MEK5 binding to MEKK2 mutant; 290,000 compounds, 0.35% hits; in the data active means percent response above about 24%, passing the limit was not always enough
MEKK2wt confirm – raises or lowers MEK5 binding to wildtype human MEKK2, retest | shares compounds with MEKK3 PB1 HTS | bead flow cytometry, Alexa488-MEK5 binding to MEKK2 WT; actives lie on both sides | binding response (% of control), % at 10 µM | 5,900 compounds, 2.4% hits | AID 1892; in the data active means binding response below about 16% or above about 210%; inactive means in between
MEKK2mut confirm – signal of MEK5 binding to mutant human MEKK2, retest | 5,900 compounds, 2% hits | percent response, % at 10 µM | bead flow cytometry, Alexa488-MEK5 binding to MEKK2 mutant | shares compounds with MEKK3 PB1 HTS; in the data active means percent response mostly above about 71%, no sharp cut-off; inactive means mostly below about 38%;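 further: higher means compound restores mutant binding toward wildtype level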
MEKK3 confirm – MEKK3-MEK5 PB1 inhibition, single concentration confirmation | shares compounds with MEKK3 PB1 HTS | bead flow cytometry, Alexa488-MEK5 binding to MEKK3; active compounds read low | binding response (% of control), % at 10 µM | 5,900 compounds, 1.8% hits | AID 1894;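 active means binding response below 72% of control, or above a set upper limit, though filed actives all read lower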;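 further: 100% = DMSO only wells and 0% = binding blocked by excess unlabeled MEK5; lower values mean stronger disruption of MEK5 binding to MEKK3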
PREPL inh cf – human PREPL inhibition, confirmation. shares compounds with PREPL inh. recombinant PREPL, fluorescence polarization activity probe. inhibition, % at 5.96 µM. 2,000 compounds, 67% hits. AID 2803;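 further: 0% = protein with DMSO and 100% = wells lacking protein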
Casp3 counter – inhibits human caspase-3 in UBC13 counter-screen. shares compounds with UBC13 inh. Recombinant caspase-3, Caspase-Glo 3/7 luminescence, 60 min. 1,400 compounds, 4% hits. inhibition, % at 20 µM;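 active means mean inhibition across replicates above about 26%, limit read from the data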;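 further: plate controls were DMSO with caspase-3 for no effect and DMSO wells lacking enzyme for full effect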
UBC13 conf – confirmation of human UBC13 polyubiquitin inhibitors. shares compounds with UBC13 inh. UBC13 polyubiquitination, TR-FRET, biochemical. inhibition, % at 10 µM. 1,400 compounds, 68% hits. AID 488859; in the data active means inhibition above about 45%
Apaf-1 inh conf – confirmation of Apaf-1 inhibitors. shares compounds with Apaf1 inhib. reconstituted apoptosome, caspase-3 DEVD-Rh110 fluorescence. inhibition, % at 20 µM. 1,800 compounds, 25% hits. AID 504614;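 active means mean inhibition of at least 40% at 20 µM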;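 further: plate controls were DMSO wells for no effect and DEVD-CHO caspase inhibitor control wells for full effect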
Rh110 interf inh – counter-screen for Apaf-1 inhibitors: fluorescence interference; shares compounds with Apaf1 inhib; Rh110 fluorescence interference, quenched caspase reaction; activation (fluorescence interference), % at 20 µM; 1,800 tested, under 10 active; AID 504615;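 active means signal rise of 40% or more at 20 µM, treated as a fluorescence artifact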
Apaf1 inh interf – Apaf-1 inhibitor counter-screen fluorescence artifact | AID 588538 | shares compounds with Apaf1 inhib | IC50, µM | 460 tested, under 10 active | fluorescence interference counterscreen, Apaf-1 assay format; call rule not given here
Starred values were filed as active, the others as inactive; ! = repeats disagree; [ ] = another dose, or the depositor's remark. Most compounds without a hit are left out; they make up all but 3.1% or so of the library. Unless noted, no stated cut-off is given here; in the data, active means inhibition above about 43%; inactive means the rest.

How did CNC(=O)CSc1nc2cccnc2n1-c1ccc(F)cc1 do in these assays?
MEKK3 PB1 HTS: 106; MEKK2 WT-MEK5: 107; Apaf1 inhib: 2; UBC13 inh: -2; MEKK2 mut-MEK5: 10

Results for Cc1cccc(NC(=O)c2cc3n(n2)C(C(F)(F)F)CC(c2ccc4c(c2)OCO4)N3)c1 (centres undefined) ?
MEKK3 PB1 HTS: 111; PREPL inh: 14; MEKK2 WT-MEK5: 107; Apaf1 inhib: -1; UBC13 inh: 16; MEKK2 mut-MEK5: 7

Results for CCCCCCNC(=O)N[C@@H](C(=O)NCCC[C@H]1CN2C(=NC[C@@H]2Cc2ccccc2)N1CCc1cccc(OC)c1)C(C)C ?
MEKK3 PB1 HTS: 109; PREPL inh: 34; MEKK2 WT-MEK5: 201*; Apaf1 inhib: 54*; UBC13 inh: 57*; MEKK2 mut-MEK5: 46*; MEKK2wt confirm: 169; MEKK2mut confirm: 49; MEKK3 confirm: 104; Casp3 counter: 2; UBC13 conf: 61*; Apaf-1 inh conf: 21; Rh110 interf inh: 14

What do the screens show for `COc1ccc(NC(=O)CN(c2ccc(OC)c(Cl)c2)S(=O)(=O)c2ccccc2)c(OC)c1`?
MEKK3 PB1 HTS: 106; PREPL inh: -2; MEKK2 WT-MEK5: 101; Apaf1 inhib: 7; UBC13 inh: -7; MEKK2 mut-MEK5: 4

Results for Cc1ccc(NC(=O)CSc2nnc(-c3cccs3)o2)cc1S(=O)(=O)N(C)C ?
MEKK3 PB1 HTS: 95; PREPL inh: 14; MEKK2 WT-MEK5: 94; Apaf1 inhib: 4; UBC13 inh: -1; MEKK2 mut-MEK5: -8

What do the screens show for `N=c1n(CC(=O)c2ccc(Br)s2)c2ccccc2n1Cc1ccccc1`?
MEKK3 PB1 HTS: 102; PREPL inh: -18; MEKK2 WT-MEK5: 158*; Apaf1 inhib: 42*; UBC13 inh: 18; MEKK2 mut-MEK5: 39; MEKK2wt confirm: 145; MEKK2mut confirm: 11; MEKK3 confirm: 100; Apaf-1 inh conf: 23; Rh110 interf inh: 7

How did Cn1c(=O)n(C)c2cc(S(=O)(=O)O)ccc21 do in these assays?
MEKK3 PB1 HTS: 99; PREPL inh: -8; MEKK2 WT-MEK5: 101; Apaf1 inhib: -12; UBC13 inh: 4; MEKK2 mut-MEK5: 3

What do the screens show for `C/C(CC1CC2=C(CC1(C)C)C(C)(C)CCC2)=N\NC(N)=S` (centres undefined)?
MEKK3 PB1 HTS: 106; PREPL inh: -2; MEKK2 WT-MEK5: 95; Apaf1 inhib: 4; UBC13 inh: 15; MEKK2 mut-MEK5: 0

How did COc1ccc(CC(=O)NC2CCCCCC2)c(OC)c1 do in these assays?
MEKK3 PB1 HTS: 95; PREPL inh: 16; MEKK2 WT-MEK5: 95; Apaf1 inhib: 2; UBC13 inh: 11; MEKK2 mut-MEK5: 2

What do the screens show for `N#C/C(=C/c1ccc(O)c(O)c1)c1nc2ccccc2[nH]1`?
MEKK3 PB1 HTS: 104; PREPL inh: 60*; MEKK2 WT-MEK5: 102; Apaf1 inhib: 2; UBC13 inh: -132; MEKK2 mut-MEK5: 2; PREPL inh cf: 48*

What do the screens show for `CCCCCCCCCCCCCCCC(O)C(N)CO` (centres undefined)?
MEKK3 PB1 HTS: 102; PREPL inh: 7; MEKK2 WT-MEK5: 220*; Apaf1 inhib: 80*; UBC13 inh: 111*; MEKK2 mut-MEK5: 38*; MEKK2wt confirm: 161; MEKK2mut confirm: 36; MEKK3 confirm: 107; Casp3 counter: 2; UBC13 conf: 101*; Apaf-1 inh conf: 21; Rh110 interf inh: 13

What do the screens show for `COC(=O)c1ccc(CNC(=O)C2CCC(=O)N(C3CCCCCC3)C2)cc1` (centres undefined)?
MEKK3 PB1 HTS: 101; PREPL inh: 6; MEKK2 WT-MEK5: 101; Apaf1 inhib: -9; UBC13 inh: 1; MEKK2 mut-MEK5: 1

How did CC(=O)Oc1cc(O)c2c(=O)c(OC(C)=O)c(-c3ccc(OC(C)=O)c(OC(C)=O)c3)oc2c1 do in these assays?
MEKK3 PB1 HTS: 107; PREPL inh: 44*; MEKK2 WT-MEK5: 104; Apaf1 inhib: -1; UBC13 inh: 0; MEKK2 mut-MEK5: 2; PREPL inh cf: 20

Results for CN1CCN(c2cc3c(c4c2[nH]c2ccccc24)C(=O)CC(C)(C)C3)CC1 ?
MEKK3 PB1 HTS: 115; PREPL inh: 19; MEKK2 WT-MEK5: 159*; Apaf1 inhib: 50*; UBC13 inh: 35; MEKK2 mut-MEK5: 36*; MEKK2wt confirm: 147; MEKK2mut confirm: 44; MEKK3 confirm: 105; Apaf-1 inh conf: 5; Rh110 interf inh: -3
